From ChEMBL document CHEMBL4382230, “Structure-activity relationships, biological evaluation and structural studies of novel pyrrolonaphthoxazepines as antitumor agents” (Eur J Med Chem, 2019)
In brackets after ≈: the same amount, converted by molar mass. Activity calls are given as the source filed them. The rule behind the calls is not given here.

Columns and labels:
HL-60 [1] = assay: Induction of autophagy in human HL60 cells assessed as […] in LC3B-2 levels at 10 uM after 16 hrs in presence of lysosomal inhibitor chloroquine by immunoblot analysis; assay type: functional, cell-based
Outline: (§1)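 HL-60 in serum-supplemented RPMI 1640, or starved in Earle's Balanced Salts for 15 min beforehand, then treated with 10 μM compound with or without 40 μM chloroquine for 1 h 45 min or 16 h. LC3B-II measured by immunoblot, densitometry normalized to actin, three independent experiments, Student's T-test.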

Tubulin (Homo sapiens) [2] = target: T1, Tubulin (Homo sapiens) (UniProt P68371+Q9H4B7+P0DPH7+P68366+Q13509+Q71U36+P04350+Q3ZCM7+P07437+P68363+Q9BQE3+Q6PEY2+Q13885+Q9BVA1+Q9BUF5); assay: Inhibition of tubulin (unknown origin) polymerization at 27.5 uM measured over 70 mins by turbidity method; assay type: protein-complex assay
Outline: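 Tubulin at 25 µM in GAB buffer (10 mM sodium phosphate, 30% glycerol, 1 mM EGTA, 6 mM MgCl2, 1 mM GTP, pH 6.7) with 27.5 µM compound or DMSO vehicle. Turbidity is read at 355 nm for 70 min at 37 °C. Data are normalized to the initial stable absorbance plateau to correct for compound absorbance.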

Tubulin (Homo sapiens) [3] = target: T1, Tubulin (Homo sapiens); assay: Displacement of podophyllotoxin from tubulin (unknown origin) by ultracentrifugation method; assay type: protein-complex assay
[4] = Ratio of IC50 for mouse NIH/3T3 cells harboring MDR G185 to IC50 for mouse NIH/3T3 cells
Outline: (§2)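 Relative resistance: IC50 in the P-gp overexpressing resistant line divided by IC50 in the parental line. Both IC50s came from the 48 h MTT assay (serial dilutions, absorbance at 595/690 nm, log-dose response curves, three independent assays).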

NIH3T3 [5] = assay: Cytotoxicity against mouse NIH/3T3 cells after 48 hrs by MTT assay; assay type: cell-based; details: NIH3T3, 48 h
Outline: (§3)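 Cells seeded at 12,000 to 17,000 per well depending on line, incubated overnight, then given serial dilutions of ligand for 48 h. MTT at 2.5 mg/mL added for 4 h at 37 °C, formazan solubilized overnight (10% SDS, 45% dimethylformamide, pH 5.5), absorbance read at 595/690 nm. IC50 from log-dose response curves; mean ± SE of three independent assays.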

NB-4 [6] = assay: Induction of differentiation in human NB4 cells at 500 nM after 24 hrs in presence of ATRA by CD11c staining-based flow cytometric analysis; assay type: functional, cell-based
Outline: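 NB4 exposed to 0.5 μM compound together with 1 μM ATRA for 24 h. Cells stained with PE-conjugated CD11c (mouse IgG1-PE control) for 1 h at 4 °C in the dark, washed, resuspended in PBS with propidium iodide (0.25 μg/mL), then analysed by flow cytometry. Biological triplicates, mean ± S.E.M.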

[7] = Cytotoxicity against human A2780AD cells after 48 hrs by MTT assay; assay type: functional, cell-based; outline: as §3
NB-4 [8] = assay: Cell cycle arrest in human NB4 cells assessed as accumulation of cells at G1 phase after 24 hrs by propidium iodide staining-based flow cytometric analysis; assay type: functional
Outline: (§4)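 NB4 cultured at 37 °C, 5% CO2 in RPMI-1640 with 10% heat-inactivated FBS. Treated at 50 and 100 nM, 1 and 10 μM for 24 h. Cells fixed/permeabilized in 70% ethanol overnight at 4 °C, then given RNase and 20 μg/ml PI for 30 min. Doublets excluded, 20,000 events per sample; cell-cycle phase distribution analysed.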

[9] = Apparent solubility of compound in sodium phosphate buffer at 15 uM after 20 mins; assay type: physicochemical
HL-60 [10] = assay: Cell cycle arrest in human HL60 cells assessed as accumulation of cells at G2/M phase at 10 uM after 24 hrs by propidium iodide staining-based flow cytometric analysis; assay type: functional
Outline: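 HL-60 exposed to 10 μM for 24 h, vehicle 0.1% DMSO. Cells plated at 2×10^5 cells/mL, stained in PBS with 0.1% sodium citrate, 0.1% NP40 and propidium iodide for 30 min at room temperature in the dark. DNA content by flow cytometry; G2/M fraction reported.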

Tubulin (Homo sapiens) [11] = target: T1, Tubulin (Homo sapiens); assay: Binding affinity to tubulin (unknown origin) by analytical ultracentrifugation
NB-4 [12] = assay: Cell cycle arrest in human NB4 cells assessed as accumulation of cells at G2/M phase at 50 to 10000 nM after 24 hrs by propidium iodide staining-based flow cytometric analysis; assay type: functional; outline: as §4
[13] = Ratio of IC50 for human A2780AD cells to IC50 for human A2780 cells; assay type: functional; outline: as §2
HL-60 [14] = assay: Induction of autophagy in serum starved human HL60 cells assessed as increase in LC3B-2 levels at 10 uM after 105 mins by immunoblot analysis; assay type: functional, cell-based; outline: as §1
NIH3T3 [15] = assay: Cytotoxicity against mouse NIH/3T3 cells harboring MDR G185 after 48 hrs by MTT assay; assay type: functional, cell-based; details: NIH3T3, 48 h; outline: as §3
NB-4 [16] = assay: Cell cycle arrest in human NB4 cells at 50 to 10000 nM after 24 hrs by propidium iodide staining-based flow cytometric analysis; assay type: functional; outline: as §4
A2780 = assay: Cytotoxicity against human A2780 cells after 48 hrs by MTT assay; assay type: functional, cell-based; details: A2780, 48 h; outline: as §3
HL-60 [17] = assay: Induction of autophagy in serum starved human HL60 cells assessed as increase in LC3B-2 levels at 10 uM after 105 mins in presence of lysosomal inhibitor chloroquine by immunoblot analysis; assay type: functional, cell-based; outline: as §1

CC(=O)OC1=C(c2ccc3c(c2)OCO3)Oc2cc3ccccc3cc2-n2cccc21
Activity (HL-60 [1]): Active
inhibition (Tubulin (Homo sapiens) [2]): Active
inhibition (Tubulin (Homo sapiens) [3]): Active
Ratio IC50 [4]: 0.73
IC50 (NIH3T3 [5]): 2780 nM
Activity (NB-4 [6]): Active
IC50 [7]: 7.1 µM
Activity (NB-4 [8]): Dose-dependent effect
solubility at 20 min, 15 µM [9]: 0.14 µM (≈ 0.0576 µg/mL)
Activity (HL-60 [10]): Active
Kb (Tubulin (Homo sapiens) [11]): 2 ×10⁷ /M
Activity (NB-4 [12]): Active
Ratio IC50 [13]: 3.46
Activity (HL-60 [14]): Active
IC50 (NIH3T3 [15]): 2040 nM
Activity (NB-4 [16]): inactive
IC50 (A2780): 2050 nM
Activity (HL-60 [17]): Active
